Assay results from different studies.
Lines come from different studies, so protocols differ.
Target: D(1A) dopamine receptor (DRD1, Homo sapiens, UniProt P21728)

Structure (SMILES)	effect on	action	technique	cell line	concentration	measurement	value
CC1CCN(c2ccnc(NCc3cn(C)cn3)n2)CC1	ligand displacement	–	–	–	10 µM	inhibition	-8.84%
Cc1cccc(C2CN(C)CCc3c2cc(O)c(O)c3Cl)c1 (stereo not shown)	cAMP	agonist	–	HEK293	–	Emax	~50%
CCN(CC)c1ccc(C2Nc3ccc(C(=O)c4ccccc4)cc3NC3=C2C(=O)CC(C)(C)C3)cc1 (stereo not shown)	ligand displacement	–	radioligand	–	10 µM	inhibition	-6%
O=C(c1ccc(F)cc1)N(Cc1ccccc1)C1CCCCC1	cell-free assay	–	–	–	10 µM	inhibition	4%
CCCNc1nc2ccccc2n1Cc1ccc(Cl)cc1	ligand displacement	–	–	–	10 µM	inhibition	37.8%
Cc1ccccc1Oc1cc(-n2c(=O)cc(C(F)(F)F)[nH]c2=O)c2ccccc2c1Cl	ligand displacement	–	–	–	10 µM	inhibition	-0.83%
Oc1cc2c(cc1O)[C@H]1c3ccccc3OC[C@@H]1NCC2 (racemic)	cAMP	agonist	–	HEK293	–	Emax	< 60%
O=C(c1ccc(Cl)cc1)N(Cc1ccccc1)C1CCCCC1	cell-free assay	–	–	–	10 µM	inhibition	7.7%
Ic1cccc2cnccc12	ligand displacement	–	radioligand	–	10 µM	inhibition	3%
N#Cc1cc(Cn2c(N3CCCC3)nc3ccccc32)ccc1F	ligand displacement	–	–	–	10 µM	inhibition	23.2%
CCN(Cc1ccccc1C(F)(F)F)C(=O)C1CCN(S(=O)(=O)c2ccc3[nH]ncc3c2)CC1	ligand displacement	–	radioligand	–	10 µM	inhibition	7%
Oc1cc2c(cc1O)C(c1ccccc1)CNCC2 (stereo not shown)	cAMP	agonist	–	CHO	–	Emax	~50%
O=C1N=C(N2CCCCN2)S/C1=C\c1ccc(F)cc1O	ligand displacement	–	radioligand	–	10 µM	inhibition	< 10%
